# Data: ChEMBL document CHEMBL1123286 (J Med Chem, 1986)
# Where a SMILES comes first, the peptide text is derived from it. [ ]: non-standard residue; d: D form.
# Columns and labels:
# Mus musculus [1] = experiment: In vivo opioid activity was evaluated by determining analgesia in the mouse by the tail-flick test when administered through intra cerebro ventricular route; settings: Cardiac ventricle
# Mus musculus [2] = experiment: In vivo opioid activity was evaluated by determining analgesia in the mouse by the tail-flick test when administered through intracerebroventricular route; format: functional
# In short: (§1)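 Swiss-Webster mice (23–25 g), tail-flick test with 55 °C water as the stimulus. Compound was given icv or sc in saline (4 μL), with latency read before and at various times after dosing. Cut-off was 10 s. %analgesia = (T−T0)/(10−T0)×100. At least 10 animals per dose; ED50 taken at time of peak activity. Naloxone pretreatment 0.5–1 mg/kg sc.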
# Mus musculus [3] = experiment: In vivo opioid activity was evaluated by determining analgesia in the mouse by the tail-flick test, when administered through subcutaneous route; format: functional; settings: sc; in short: as §1
# [4] = biological target: Opioid receptors; mu/kappa/delta; experiment: In vitro opioid inhibitory activity against in guinea pig ileum; format: functional, tissue-based, Cavia porcellus
# Mus musculus [5] = experiment: In Vivo opioid activity was evaluated by determining analgesia in the mouse by the tail-flick test when administered through intra cerebro ventricular route; format: functional; in short: as §1
# Mus musculus [6] = experiment: In vivo opioid activity was evaluated by determining analgesia in the mouse by the tail-flick test, relative potency with respect to morphine intra cerebro ventricular route; format: functional
# In short: (§2)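 Mouse tail-flick analgesia in Swiss-Webster mice (23–25 g) with 55 °C water, compound given icv or sc in saline (4 μL). Cut-off was 10 s; %analgesia was computed from pre- and post-dose latencies. At least 10 animals per dose, with ED50 taken at peak activity.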
# Mus musculus [7] = experiment: In vivo opioid activity was evaluated by determining analgesia in the mouse by the tail-flick test, when administered through Subcutaneous route; format: functional; settings: sc; in short: as §1
# Mus musculus [8] = experiment: In vivo opioid activity was evaluated by determining analgesia in the mouse by the tail-flick test. Relative potency with respect to morphine when administered through subcutaneous route; format: functional; in short: as §2
# [9] = biological target: Opioid receptors; mu/kappa/delta (Homo sapiens, UniProt P41145+P41143+P35372); experiment: In vitro inhibitory activity against opioid activity in guinea pig ileum, relative to H-Tyr-D-MetO-Phe-Gly-NH2; format: tissue-based; settings: Cavia porcellus, target entry is the homologue from another species
# Mus musculus [10] = experiment: In vivo opioid activity was evaluated by determining analgesia in the mouse by the tail-flick test, relative potency with respect to morphine intracerebroventricular route; format: functional; in short: as §2
# Mus musculus [11] = experiment: In vivo opioid activity was evaluated by determining analgesia in the mouse by the tail-flick test Relative potency with respect to morphine when administered through subcutaneous route; format: functional; in short: as §2
# Mus musculus [12] = experiment: In vivo opioid activity was evaluated by determining analgesia in the mouse by the tail-flick test, Relative potency with respect to morphine intracerebroventricular route; format: functional; in short: as §2
# Opioid receptors; mu/kappa/delta (Homo sapiens, UniProt P41145+P41143+P35372), sequence (P35372 whole entry, looked up): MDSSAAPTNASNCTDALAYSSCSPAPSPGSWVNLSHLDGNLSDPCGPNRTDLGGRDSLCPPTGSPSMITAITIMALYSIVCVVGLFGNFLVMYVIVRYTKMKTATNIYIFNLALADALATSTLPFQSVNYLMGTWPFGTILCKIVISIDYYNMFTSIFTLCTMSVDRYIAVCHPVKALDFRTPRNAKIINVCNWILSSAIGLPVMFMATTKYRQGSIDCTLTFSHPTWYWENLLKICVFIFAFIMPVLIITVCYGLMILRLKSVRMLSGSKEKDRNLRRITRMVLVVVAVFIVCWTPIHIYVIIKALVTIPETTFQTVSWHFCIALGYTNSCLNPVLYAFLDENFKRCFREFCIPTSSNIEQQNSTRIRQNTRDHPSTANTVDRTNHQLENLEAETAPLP
# Opioid receptors; mu/kappa/delta (Homo sapiens, UniProt P41145+P41143+P35372), sequence (P41143 whole entry, looked up): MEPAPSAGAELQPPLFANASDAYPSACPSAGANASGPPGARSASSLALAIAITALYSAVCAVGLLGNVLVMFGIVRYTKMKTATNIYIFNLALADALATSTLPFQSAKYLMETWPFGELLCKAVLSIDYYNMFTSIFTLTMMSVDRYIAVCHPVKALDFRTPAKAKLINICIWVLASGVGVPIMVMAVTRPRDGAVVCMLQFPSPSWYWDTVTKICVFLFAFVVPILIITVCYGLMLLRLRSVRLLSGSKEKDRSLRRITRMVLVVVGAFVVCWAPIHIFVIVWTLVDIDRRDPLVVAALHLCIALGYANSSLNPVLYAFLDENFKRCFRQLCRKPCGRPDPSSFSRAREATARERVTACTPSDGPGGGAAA
# Opioid receptors; mu/kappa/delta (Homo sapiens, UniProt P41145+P41143+P35372), sequence (P41145 whole entry, looked up): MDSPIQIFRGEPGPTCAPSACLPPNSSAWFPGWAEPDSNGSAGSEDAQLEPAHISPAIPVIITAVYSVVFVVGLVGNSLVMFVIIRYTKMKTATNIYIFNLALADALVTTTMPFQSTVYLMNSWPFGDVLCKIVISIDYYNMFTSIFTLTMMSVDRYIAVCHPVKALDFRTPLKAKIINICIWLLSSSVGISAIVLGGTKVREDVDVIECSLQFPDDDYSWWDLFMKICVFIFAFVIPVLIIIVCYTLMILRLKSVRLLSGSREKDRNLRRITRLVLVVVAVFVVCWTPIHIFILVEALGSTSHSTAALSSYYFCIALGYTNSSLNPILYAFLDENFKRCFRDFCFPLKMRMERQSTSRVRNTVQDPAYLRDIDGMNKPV
smiles,measurement,setting,value
CN1CC[C@]23c4c5ccc(O)c4O[C@H]2[C@@H](O)C=C[C@H]3[C@H]1C5 [MORPHINE],ED50,Mus musculus [1],3030 µmol/kg
C[S+]([O-])CC[C@@H](NC(=O)[C@@H](N)Cc1ccc(O)cc1)C(=O)N[C@@H](Cc1ccccc1)C(=O)NCC(N)=O (some centres undefined),ED50,Mus musculus [2],1.97 pmol/mouse
same,ED50,Mus musculus [3],0.65 µmol/kg
CSCC[C@@H](NC(=O)[C@@H](N)Cc1ccc(O)cc1)C(=O)N[C@@H](Cc1ccccc1)C(=O)NCC(N)=O (H-Y[dM]FG-NH2),IC50,[4],97.6 nM
same,ED50,Mus musculus [5],87.5 µmol/kg
same,Relative potency,Mus musculus [6],35
same,ED50,Mus musculus [7],12.1 µmol/kg
same,Relative potency,Mus musculus [8],0.9
same,Relative potency,[9],0.1
C[S+]([O-])CC[C@@H](NC(=O)[C@@H](N)Cc1ccc(O)cc1)C(=O)N[C@@H](Cc1ccccc1)C(=O)NCC(=O)NC12CC3CC(CC(C3)C1)C2 (some centres undefined),ED50,Mus musculus [2],30.4 pmol/mouse
same,Relative potency,Mus musculus [10],100
same,IC50,[4],22 nM
same,ED50,Mus musculus [7],3.93 µmol/kg
same,Relative potency,Mus musculus [11],2.8
CC(NC(=O)CNC(=O)[C@H](Cc1ccccc1)NC(=O)[C@@H](CC[S+](C)[O-])NC(=O)[C@@H](N)Cc1ccc(O)cc1)c1ccccc1 (some centres undefined),ED50,Mus musculus [2],83.6 pmol/mouse
same,Relative potency,Mus musculus [10],36
same,IC50,[4],72.1 nM
same,ED50,Mus musculus [3],5.81 µmol/kg
same,Relative potency,Mus musculus [11],1.8
C[S+]([O-])CC[C@@H](NC(=O)[C@@H](N)Cc1ccc(O)cc1)C(=O)N[C@@H](Cc1ccccc1)C(=O)NCC(=O)NCc1ccccc1 (some centres undefined),ED50,Mus musculus [2],18.1 pmol/mouse
same,IC50,[4],21 nM
same,ED50,Mus musculus [3],3.51 µmol/kg
same,Relative potency,Mus musculus [12],167
same,Relative potency,Mus musculus [11],3.1
CN(CC(=O)NC12CC3CC(CC(C3)C1)C2)C(=O)[C@H](Cc1ccccc1)NC(=O)[C@@H](CC[S+](C)[O-])NC(=O)[C@@H](N)Cc1ccc(O)cc1 (some centres undefined),ED50,Mus musculus [2],60.6 pmol/mouse
same,Relative potency,Mus musculus [10],50
same,IC50,[4],25.5 nM
same,ED50,Mus musculus [7],4.82 µmol/kg
same,Relative potency,Mus musculus [11],2.3
